Source: PubChem
Most compounds without a hit are left out; they make up all but 3.8% or so of the library.
CSC inhib: cancer stem cell inhibition; 1.1% of 300,000 active; cancer stem cell-like cells viability, luminescence; AID 2717; inhibition, % at 7.5 µM; in the data active = inhibition above about 75%; tested in HMLE shEcad cells
Beta cell apopt: blocks beta cell apoptosis; protection from apoptosis, % (concentration not given with the values); 0.8% of 300,000 active; INS-1E cytokine-induced death, ATP luminescence, 48 h; percent of positive-control rescue, neutral wells zero;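 active = Every replicate reaches about 75%, or at least half do and their mean reaches it too, limit read from the data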;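 note: higher means more ATP so stronger rescue from cytokine killing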
ANO1 activ: mouse TMEM16A channel activation, primary screen. 0.3% of 340,000 active. B-score at 10 µM. HEK293 TMEM16A/YFP-H148Q/I152L, iodide quench fluorescence; hits give low values;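 active = fluorescence-ratio B-score plate-corrected deviation score at least 3 library SD below zero, with starting fluorescence score within 5 deviations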;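 note: channel opened by trigger with iodide after compound preincubation; score built on the fluorescence ratio of max minus min over baseline; more negative score means more quench and so TMEM16A activation or potentiation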
Target sequence (Q8BHY3 whole entry, looked up): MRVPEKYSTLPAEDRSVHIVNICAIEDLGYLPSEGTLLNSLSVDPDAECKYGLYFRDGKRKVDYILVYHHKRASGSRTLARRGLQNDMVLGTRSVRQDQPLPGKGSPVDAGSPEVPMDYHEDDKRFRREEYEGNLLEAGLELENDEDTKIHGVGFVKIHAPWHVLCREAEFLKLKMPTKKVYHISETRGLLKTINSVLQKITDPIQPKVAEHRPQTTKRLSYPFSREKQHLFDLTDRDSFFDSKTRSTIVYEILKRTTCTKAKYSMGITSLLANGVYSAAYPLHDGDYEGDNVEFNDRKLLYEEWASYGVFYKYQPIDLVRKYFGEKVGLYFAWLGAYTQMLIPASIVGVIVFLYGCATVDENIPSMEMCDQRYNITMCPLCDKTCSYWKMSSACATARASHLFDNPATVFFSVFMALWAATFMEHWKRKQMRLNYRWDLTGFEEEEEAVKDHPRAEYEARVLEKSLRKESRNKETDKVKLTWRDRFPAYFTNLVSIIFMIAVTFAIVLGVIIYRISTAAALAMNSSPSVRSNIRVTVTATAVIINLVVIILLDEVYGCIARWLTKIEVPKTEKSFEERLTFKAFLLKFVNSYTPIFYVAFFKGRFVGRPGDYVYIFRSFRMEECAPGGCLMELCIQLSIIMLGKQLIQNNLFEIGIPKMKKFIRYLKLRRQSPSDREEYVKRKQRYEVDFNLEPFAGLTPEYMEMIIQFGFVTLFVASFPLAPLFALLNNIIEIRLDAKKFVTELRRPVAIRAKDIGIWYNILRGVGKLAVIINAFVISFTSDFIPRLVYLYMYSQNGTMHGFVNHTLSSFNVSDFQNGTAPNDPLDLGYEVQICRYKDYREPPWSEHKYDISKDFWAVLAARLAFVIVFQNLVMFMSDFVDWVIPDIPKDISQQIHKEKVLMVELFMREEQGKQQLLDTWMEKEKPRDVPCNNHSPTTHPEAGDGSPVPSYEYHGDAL
TMEM16A inh: mouse TMEM16A channel inhibition, primary screen | Q8BHY3 | HEK293 TMEM16A/YFP iodide influx fluorescence, ionomycin | normalized B-score (activity score, 25-100; higher = stronger inhibition) at 10 µM | 1.2% of 310,000 active;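 active = ratio plate-corrected score three or more library SD toward inhibition, starting fluorescence score within five deviations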;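 note: score derived from kinetic fluorescence span divided by baseline fluorescence per well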
MC4R barr agon: agonists of human melanocortin 4 receptor (MC4R) beta-arrestin | P32245 | U2OS MC4R beta-arrestin complementation, luminescence; percent of melanotan II response, DMSO zero | activation, % at 8.9 µM | 0.98% of 360,000 active | AID 540308;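 active = activation above a per-plate cutoff, the mean activation of sample wells on that plate plus 3 SD, cut at about 8% in these data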
MC4R antagonist: blocks human MC4R cAMP signaling | P32245 | MC4R-expressing cells, MTII-stimulated cAMP, LANCE TR-FRET | inhibition, % at 6.5 µM | 0.48% of 360,000 active;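 active = inhibition above its plate's cutoff, the mean of tested wells on that plate plus 3 SD, cut at about 29% in these data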
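Test system: U2OS cells stably expressing human melanocortin 4 receptor (MC4R); also added: Melanotan II challenge; compound: 6.5 µM single dose; timing: 30-min compound preincubation, 1-h Melanotan II challenge, 1-h detection, room temperature; signal: Eu-cAMP/anti-cAMP TR-FRET, emission 671 nm; repeats: one well per compound, no replicates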
U2OS cAMP counter: nonselective cAMP signaling inhibitor, MC4R antagonist counter-screen; parental U2OS, forskolin cAMP, LANCE TR-FRET; 26% of 1,600 active; AID 602193; inhibition, % at 6.5 µM; shares compounds with MC4R antagonist;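 active = mean inhibition over triplicates above the low-control well mean plus 3 SD, set per campaign, cut at about 13% in these data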;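 note: signal is single emission at 671 nm which falls as cellular cAMP rises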
MC4R antag conf: human MC4R cAMP antagonism confirmation | shares compounds with MC4R antagonist | AID 602195 | 27% of 1,600 active | MC4R-expressing cells, MTII-stimulated cAMP, TR-FRET | inhibition, % at 6.5 µM; in the data active = inhibition above about 29%
Numbers stand for hits; n = inactive; x = not tested or not shown.

SMILES | CSC inhib | Beta cell apopt | ANO1 activ | TMEM16A inh | MC4R barr agon | MC4R antagonist | U2OS cAMP counter | MC4R antag conf
CC1CC(=O)N(CC(=O)Nc2ccccc2F)c2ccccc2S1(=O)=O (stereo unspecified) | n | n | n | n | n | n | x | x
Cc1csc(=O)n1CCC(=O)N(C)Cc1c(F)cccc1Cl | n | n | n | x | n | n | x | x
O=C(COC(=O)c1cc(S(=O)(=O)N2CCCC2)ccc1O)Nc1ccc(S(=O)(=O)N2CCOCC2)cc1 | n | n | n | n | n | 33.0 | n | n
COc1ccc(CN2CC(C(=O)NCCCN3CCCC(C)C3)CC2=O)cc1 (stereo unspecified) | n | n | n | n | n | 33.7 | n | n
CCOc1ccc(-c2c(C(=O)N/N=C/c3cccnc3)nnn2-c2nonc2N)cc1 | n | n | n | n | n | n | x | x
CN(C)CCNc1cnn(-c2ccccc2)c(=O)c1Cl | n | n | n | n | n | 29.0 | n | n
O=C1CSc2ccc(S(=O)(=O)CCC(=O)NC3CCCCC3)cc2N1 | n | n | n | n | n | n | x | x
CC(C)(C)OC(=O)N1CCN(C(=O)c2[nH]cnc2C(=O)Nc2nccs2)CC1 | n | n | n | x | n | n | x | x
Cc1cccc(CS(=O)(=O)c2ncc(Cl)c(C(=O)NCc3ccccc3)n2)c1 | n | n | n | n | n | 52 | 27 | 57
COc1ccc(CCC(=O)OCC(=O)Nc2sccc2C(N)=O)cc1OC | n | n | n | x | n | n | x | x
COc1cccc(CNS(=O)(=O)/C=C/c2ccc(OC)c(OC)c2)c1 | n | n | n | n | n | 34.5 | n | n
COc1cc(C(=O)NCCC2=CCCCC2)cc(OC)c1OC | x | n | n | n | n | n | x | x
O=C(CSc1nc2ccccc2n1CCc1ccccc1)N1CCOCC1 | n | n | n | n | n | 33 | n | n
COc1ccccc1NC(=S)N1CCC(NC(=O)NC23CC4CC(CC(C4)C2)C3)CC1 | n | n | n | n | n | 34 | n | n
CC1=Nc2ccc(C)cc2/C1=C/c1c(N)n2c(S(=O)(=O)C(C)C)nsc2nc1=O | x | x | n | x | n | 33.0 | n | n
CCOC(=O)NC(=O)/C(C#N)=N/Nc1c(F)cccc1F | n | n | n | n | n | n | x | x
N#C/C(=C(/O)c1ccccc1F)c1nc2cc(C(F)(F)F)ccc2s1 | n | n | n | n | n | n | x | x
COc1cc(CN2C[C@@H](CO)O[C@@H](n3cnc4c(N(C)C)ncnc43)C2)cc(OC)c1OC | x | x | x | x | n | n | x | x
CN(Cc1ccccc1)C(=O)c1ccc(NC(=O)Cc2cccc(NC(=O)C3CCN(C(=O)C4CCCC4)CC3)c2)cc1 | n | n | n | x | n | n | x | x
CCCCN(C(=O)c1ccc(OC)c([N+](=O)[O-])c1)c1c(N)n(CCC)c(=O)[nH]c1=O | n | n | n | n | n | n | x | x
O=S(=O)(Nc1cc(Sc2ncn[nH]2)c(O)c2ccccc12)c1ccccc1 | x | x | n | x | n | 53 | n | n
Cc1cc(-c2n[nH]c(=S)n2/N=C/C(Cl)=C/c2ccccc2)n[nH]1 | n | n | n | n | n | n | x | x
COC1=C/C(=C/c2c(N)n3cc(C)sc3nc2=O)C=CC1=O | n | n | n | n | n | n | x | x
CCOC(=O)/C(=C/C=C1\Sc2cc(C)c(C)cc2N1CC)C(C)=O | x | x | n | x | n | n | x | x
CSc1ccccc1C(=O)Nc1ccccc1C | n | n | n | n | n | n | x | x
SMILES | CSC inhib | Beta cell apopt | ANO1 activ | TMEM16A inh | MC4R barr agon | MC4R antagonist | U2OS cAMP counter | MC4R antag conf
Cc1ccc(NC(=O)CSc2nnc(CNC(=O)c3cccs3)o2)cc1 | n | n | n | n | n | 31 | n | n
COc1ccc(C(CCNCc2ccc(N(C)C)cc2)c2ccccc2)cc1 (stereo unspecified) | n | n | n | n | n | n | x | x
O=C(Cn1cc([N+](=O)[O-])ccc1=O)N1CCc2ccccc21 | n | n | n | x | n | n | x | x
COC(=O)C(Cc1ccc(O)cc1)NC(=O)c1ccccc1 (stereo unspecified) | n | n | n | n | n | 49 | 16 | 41
N=c1c2c(ncn1Cc1ccco1)Oc1cc(O)ccc1C2c1ccccc1 (stereo unspecified) | n | n | n | n | n | 33 | n | n
O=C1OC[C@H]2CCCN2C(=O)[C@@H](CC(=O)N(CCO)Cc2ccccc2)C/C=C\C[C@@H]1Cc1ccc(F)cc1 | x | n | n | x | n | n | x | x
O=C(O)C1C2CCC(C2)C1C(=O)Nc1cccc([N+](=O)[O-])c1 (stereo unspecified) | n | n | n | n | n | 29.0 | n | n
O=C(O)CNS(=O)(=O)c1ccc(C2CCCCC2)cc1 | n | n | n | n | n | 32 | n | n
O=C(CN(c1cccc(C(F)(F)F)c1)S(=O)(=O)c1ccc(Cl)c([N+](=O)[O-])c1)NCc1ccc(F)cc1 | 185.5 | n | n | n | n | 29.0 | 18.2 | 57.1
CC1CCN(C(=O)c2ccc3c(c2)C(=O)c2ccccc2-3)CC1 | x | x | x | x | n | n | x | x
CC1(C)CC(=O)C(C(C2=C(O)CC(C)(C)CC2=O)c2ccc(Br)s2)C(=O)C1 (stereo unspecified) | n | n | n | n | n | 39 | n | n
O=C1NN(c2ccc(Br)cc2)C(=O)/C1=C\c1ccc(O)cc1O | n | n | n | n | n | n | x | x
COc1ccc(OC)c2[nH]c(=O)c(CCNS(=O)(=O)c3ccc(F)cc3)cc12 | n | n | n | n | n | 33 | n | n
C=Cc1ccc(Cn2c(C)c(C(=O)NCc3ccc4c(c3)OCCO4)sc2=O)cc1 | x | x | x | x | n | n | x | x
COc1ccc(CCn2c(C)cc(C(=O)CCl)c2C)cc1OC | n | n | n | n | n | 30 | n | n
COc1ccc(NC(=O)c2cc([N+](=O)[O-])ccc2N2CCN(C)CC2)cc1 | n | n | n | n | n | 28.9 | n | n
COc1ccc(CNC(=O)O[C@H]2CN(C(=O)OC(C)C)N(C(=O)OC(C)C)[C@@H]3CN(S(=O)(=O)c4ccc(C)cc4)C[C@]23O)cc1OC | x | x | x | x | n | n | x | x
Nc1c(C(=O)Nc2ccccc2F)sc2nc(Cc3ccccc3)cc(C(F)(F)F)c12 | n | n | n | n | n | 111.3 | n | n
CC(=O)N1CCN(c2cc(-c3ccccc3)nc3cc(-c4cccc(Cl)c4)nn23)CC1 | x | x | x | x | n | 41 | n | n
CCN(CC)c1ccc(C(NC(=O)C(C)C)c2ccc3cccnc3c2O)cc1 (stereo unspecified) | x | x | x | x | n | n | x | x
